Measurements taken from ChEMBL document CHEMBL1140074, “Aminoacyl-anthraquinone conjugates as telomerase inhibitors: synthesis, biophysical and biological evaluation” (J Med Chem, 2008).

Experiments:
[1] = biological target: Telomerase reverse transcriptase (Homo sapiens, UniProt O14746); assay: Inhibition of telomerase in human JR8 cells by TRAP assay; type: cell-based
Outline: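 Telomerase source was a CHAPS lysate of exponentially growing JR8 cells (500 ng protein per reaction). Elongation 30 min at 30 °C, then 30 PCR cycles. Products run on 10% PAGE with phosphorimager read-out, in triplicate. Drug levels kept below those inhibiting Taq.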

Homo sapiens [2] = species on record: Homo sapiens; assay: Binding affinity to human telomeric DNA sequence assessed as stabilization of G-quadruplex at 10 uM by thermal denaturation
Outline: (§1)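 Fluorescence melting in a LightCycler of 0.25 µM telomeric oligonucleotide HTS (5'-FAM, 3'-methyl red) in LiP buffer (10 mM LiOH, 50 mM KCl, pH 7.4 with H3PO4). Samples were denatured at 95 °C for 5 min, then cooled and reheated at 0.5 °C/min in 1 °C steps with 2 min equilibration per step. Excitation 488 nm, emission 520 nm. ΔTm was taken relative to ligand-free DNA.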

[3] = biological target: DNA polymerase I, thermostable (Thermus aquaticus, UniProt P19821); assay: Inhibition of Taq polymerase
Outline: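 PCR with 2.5 ng pBR322 template and primers Tup/Tdown (0.5 µM) amplifying plasmid bases 906-1064. Compounds tested from 20 nM to 40 µM. Run 25 cycles of 94 °C, 65 °C and 72 °C (30 s each). Products resolved on 2% agarose in TBE and stained with ethidium bromide.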

Homo sapiens [4] = species on record: Homo sapiens; assay: Binding affinity to human telomeric DNA sequence assessed as stabilization of G-quadruplex at 1 uM by thermal denaturation; outline: as §1
HeLa = assay: Cytotoxicity against human HeLa cells expressing telomerase after 96 hrs by MTT assay; type: functional, cell-based
Outline: (§2)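 Cells grown in DMEM with 10% heat-inactivated FCS, penicillin/streptomycin, 37 °C, 5% CO2. Plated at 10000 cells/well and left overnight, then exposed to eight serial dilutions in triplicate for 96 h. MTT added to 0.8 mg/mL final for 2 h, formazan dissolved in DMSO, absorbance read at 540 nm. IC50 from sigmoidal dose-response fits.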

[5] = Cytotoxicity against human 293T cells expressing telomerase after 96 hrs by MTT assay; type: cell-based; details: HEK-293T; outline: as §2

Telomerase reverse transcriptase, sequence (O14746 whole entry): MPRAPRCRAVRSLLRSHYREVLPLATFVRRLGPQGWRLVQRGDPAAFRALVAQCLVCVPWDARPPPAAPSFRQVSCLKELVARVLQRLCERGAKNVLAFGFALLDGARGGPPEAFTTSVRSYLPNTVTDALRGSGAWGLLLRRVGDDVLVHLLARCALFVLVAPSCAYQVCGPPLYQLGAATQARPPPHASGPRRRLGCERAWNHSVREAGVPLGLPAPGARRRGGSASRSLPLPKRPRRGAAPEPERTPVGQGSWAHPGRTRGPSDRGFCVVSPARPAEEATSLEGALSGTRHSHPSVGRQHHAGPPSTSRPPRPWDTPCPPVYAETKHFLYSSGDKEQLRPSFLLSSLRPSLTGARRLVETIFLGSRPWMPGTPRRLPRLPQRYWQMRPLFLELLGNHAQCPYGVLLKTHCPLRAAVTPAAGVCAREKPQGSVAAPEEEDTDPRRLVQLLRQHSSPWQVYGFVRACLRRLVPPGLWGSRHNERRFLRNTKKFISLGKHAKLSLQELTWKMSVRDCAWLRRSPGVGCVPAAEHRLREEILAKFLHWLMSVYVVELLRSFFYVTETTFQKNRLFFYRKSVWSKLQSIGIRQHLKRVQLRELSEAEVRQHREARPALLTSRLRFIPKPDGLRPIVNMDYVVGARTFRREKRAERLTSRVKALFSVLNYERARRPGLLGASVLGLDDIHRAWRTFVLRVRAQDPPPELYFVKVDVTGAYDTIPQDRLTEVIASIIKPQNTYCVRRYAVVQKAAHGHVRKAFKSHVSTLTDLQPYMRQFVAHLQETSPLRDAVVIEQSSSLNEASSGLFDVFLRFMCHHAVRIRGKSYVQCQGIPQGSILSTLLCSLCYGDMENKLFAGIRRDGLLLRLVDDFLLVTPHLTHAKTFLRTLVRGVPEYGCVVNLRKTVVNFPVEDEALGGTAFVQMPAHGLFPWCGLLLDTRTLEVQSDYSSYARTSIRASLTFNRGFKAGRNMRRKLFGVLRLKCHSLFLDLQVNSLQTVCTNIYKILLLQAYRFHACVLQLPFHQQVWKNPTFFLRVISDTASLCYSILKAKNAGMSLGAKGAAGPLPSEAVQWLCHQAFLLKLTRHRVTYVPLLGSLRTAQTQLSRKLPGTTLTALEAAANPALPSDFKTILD
DNA polymerase I, thermostable, sequence (P19821 whole entry): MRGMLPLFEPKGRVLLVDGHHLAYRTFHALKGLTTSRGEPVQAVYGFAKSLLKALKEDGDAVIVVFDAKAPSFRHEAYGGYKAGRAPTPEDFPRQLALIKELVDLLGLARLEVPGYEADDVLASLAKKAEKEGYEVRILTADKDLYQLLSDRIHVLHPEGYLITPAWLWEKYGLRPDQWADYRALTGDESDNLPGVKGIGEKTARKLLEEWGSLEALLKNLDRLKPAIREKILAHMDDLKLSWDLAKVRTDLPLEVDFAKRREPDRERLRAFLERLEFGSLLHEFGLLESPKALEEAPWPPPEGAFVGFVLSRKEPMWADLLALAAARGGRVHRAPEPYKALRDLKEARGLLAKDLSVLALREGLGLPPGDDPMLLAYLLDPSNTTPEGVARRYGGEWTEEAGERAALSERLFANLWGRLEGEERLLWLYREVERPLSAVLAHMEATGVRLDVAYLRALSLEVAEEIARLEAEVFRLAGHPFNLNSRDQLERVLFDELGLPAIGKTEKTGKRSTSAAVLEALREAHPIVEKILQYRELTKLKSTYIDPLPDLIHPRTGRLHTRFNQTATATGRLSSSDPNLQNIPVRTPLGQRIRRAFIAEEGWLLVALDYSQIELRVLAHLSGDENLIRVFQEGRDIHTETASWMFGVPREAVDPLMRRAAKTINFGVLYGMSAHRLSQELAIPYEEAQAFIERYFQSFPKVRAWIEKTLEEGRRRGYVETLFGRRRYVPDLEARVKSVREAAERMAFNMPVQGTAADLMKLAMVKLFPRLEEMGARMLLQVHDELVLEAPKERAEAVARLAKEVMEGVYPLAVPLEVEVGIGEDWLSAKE

EC50 [1] [µM]	ΔTm (Homo sapiens [2]) [°C]	EC50 [3] [µM]	ΔTm (Homo sapiens [4]) [°C]	SMILES	IC50 (HeLa) [µM]	IC50 [5] [µM]
> 40	4.4	> 40	0.4	C[C@H](N)C(=O)NCCNC(=O)c1ccc2c(c1)C(=O)c1ccc(C(=O)NCCNC(=O)[C@H](C)N)cc1C2=O		
0.8	> 17	5	12	NCCCC[C@H](N)C(=O)NCC(=O)Nc1ccc2c(c1)C(=O)c1ccc(NC(=O)CNC(=O)[C@@H](N)CCCCN)cc1C2=O	27	34
> 40	0.6	> 40	0.5	N[C@@H](Cc1ccccc1)C(=O)NCC(=O)Nc1ccc2c(c1)C(=O)c1ccc(NC(=O)CNC(=O)[C@@H](N)Cc3ccccc3)cc1C2=O		
	13.3		0.6	N=C(N)NCCC[C@H](N)C(=O)NCCC(=O)Nc1ccc2c(c1)C(=O)c1cc(NC(=O)CCNC(=O)[C@@H](N)CCCNC(=N)N)ccc1C2=O		
> 40	1.3	> 40	0.2	CC(C)C[C@H](N)C(=O)NCCNC(=O)c1ccc2c(c1)C(=O)c1ccc(C(=O)NCCNC(=O)[C@@H](N)CC(C)C)cc1C2=O		
> 40	3	> 40	0.4	CC[C@H](C)[C@H](N)C(=O)NCCNC(=O)c1ccc2c(c1)C(=O)c1cc(C(=O)NCCNC(=O)[C@@H](N)[C@@H](C)CC)ccc1C2=O		
> 40	4.3	> 40	0.5	N[C@@H](Cc1ccccc1)C(=O)NCCC(=O)Nc1ccc2c(c1)C(=O)c1ccc(NC(=O)CCNC(=O)[C@@H](N)Cc3ccccc3)cc1C2=O		
> 40	6	> 40	0.5	CC(C)[C@H](N)C(=O)NCC(=O)Nc1ccc2c(c1)C(=O)c1ccc(NC(=O)CNC(=O)[C@@H](N)C(C)C)cc1C2=O		
> 40	1.1	> 40	0.2	N[C@@H](Cc1ccccc1)C(=O)NCCNC(=O)c1ccc2c(c1)C(=O)c1ccc(C(=O)NCCNC(=O)[C@@H](N)Cc3ccccc3)cc1C2=O		
0.8		10		NC(N)=NCCC[C@H](N)C(=O)NCC(=O)Nc1ccc2c(c1)C(=O)c1ccc(NC(=O)CNC(=O)[C@@H](N)CCCN=C(N)N)cc1C2=O		
> 40	8.2	> 40	0.2	C[C@H](N)C(=O)NCCC(=O)Nc1ccc2c(c1)C(=O)c1ccc(NC(=O)CCNC(=O)[C@H](C)N)cc1C2=O		
	25		4.8	N=C(N)NCCC[C@H](N)C(=O)NCCC(=O)Nc1ccc2c(c1)C(=O)c1ccc(NC(=O)CCNC(=O)[C@@H](N)CCCNC(=N)N)cc1C2=O	100	> 100
> 40	6	> 40	0	CC(C)[C@H](N)C(=O)NCCC(=O)Nc1ccc2c(c1)C(=O)c1ccc(NC(=O)CCNC(=O)[C@@H](N)C(C)C)cc1C2=O		
> 40	7	> 40	0.3	N[C@@H](Cc1ccccc1)C(=O)NCCC(=O)Nc1ccc2c(c1)C(=O)c1cc(NC(=O)CCNC(=O)[C@@H](N)Cc3ccccc3)ccc1C2=O		
> 40	3.3	> 40	0.4	NCC(=O)NCCNC(=O)c1ccc2c(c1)C(=O)c1cc(C(=O)NCCNC(=O)CN)ccc1C2=O		
> 40	2.1	> 40	0.3	N[C@@H](CO)C(=O)NCCNC(=O)c1ccc2c(c1)C(=O)c1cc(C(=O)NCCNC(=O)[C@@H](N)CO)ccc1C2=O		
				O=C1c2c(O)ccc(O)c2C(=O)c2c(NCCNCCO)ccc(NCCNCCO)c21 [MITOXANTRONE]	< 0.1	< 0.1

EC50 [1] [µM]	ΔTm (Homo sapiens [2]) [°C]	EC50 [3] [µM]	ΔTm (Homo sapiens [4]) [°C]	SMILES	IC50 (HeLa) [µM]	IC50 [5] [µM]
> 40	3.2	> 40	0.3	C[C@@H](O)[C@H](N)C(=O)NCCNC(=O)c1ccc2c(c1)C(=O)c1cc(C(=O)NCCNC(=O)[C@@H](N)[C@@H](C)O)ccc1C2=O		
> 40	2.8	> 40	0.2	CC[C@H](C)[C@H](N)C(=O)NCCC(=O)Nc1ccc2c(c1)C(=O)c1cc(NC(=O)CCNC(=O)[C@@H](N)[C@@H](C)CC)ccc1C2=O		
> 40	1.1	> 40	0.2	CC[C@H](C)[C@H](N)C(=O)NCCNC(=O)c1ccc2c(c1)C(=O)c1ccc(C(=O)NCCNC(=O)[C@@H](N)[C@@H](C)CC)cc1C2=O		
> 40	2.5	> 40	0.3	N[C@@H](CO)C(=O)NCCNC(=O)c1ccc2c(c1)C(=O)c1ccc(C(=O)NCCNC(=O)[C@@H](N)CO)cc1C2=O		
> 40	1.9	> 40	0.4	C[C@@H](O)[C@H](N)C(=O)NCCNC(=O)c1ccc2c(c1)C(=O)c1ccc(C(=O)NCCNC(=O)[C@@H](N)[C@@H](C)O)cc1C2=O		
	16.2		5.1	N=C(N)NCCC[C@H](N)C(=O)NCCNC(=O)c1ccc2c(c1)C(=O)c1cc(C(=O)NCCNC(=O)[C@@H](N)CCCNC(=N)N)ccc1C2=O	35	85
	22.9		9.8	N=C(N)NCCC[C@H](N)C(=O)NCC(=O)Nc1ccc2c(c1)C(=O)c1ccc(NC(=O)CNC(=O)[C@@H](N)CCCNC(=N)N)cc1C2=O	89	86
1.2		10		NC(N)=NCCC[C@H](N)C(=O)NCCNC(=O)c1ccc2c(c1)C(=O)c1cc(C(=O)NCCNC(=O)[C@@H](N)CCCN=C(N)N)ccc1C2=O		
> 40	1	> 40	0.1	N[C@@H](Cc1ccccc1)C(=O)NCCNC(=O)c1ccc2c(c1)C(=O)c1cc(C(=O)NCCNC(=O)[C@@H](N)Cc3ccccc3)ccc1C2=O		
> 40	2.9	> 40	0.3	NCC(=O)NCCNC(=O)c1ccc2c(c1)C(=O)c1ccc(C(=O)NCCNC(=O)CN)cc1C2=O		
> 40	5.7	> 40	0	CC[C@H](C)[C@H](N)C(=O)NCCC(=O)Nc1ccc2c(c1)C(=O)c1ccc(NC(=O)CCNC(=O)[C@@H](N)[C@@H](C)CC)cc1C2=O		
0.8		10		NC(N)=NCCC[C@H](N)C(=O)NCCC(=O)Nc1ccc2c(c1)C(=O)c1ccc(NC(=O)CCNC(=O)[C@@H](N)CCCN=C(N)N)cc1C2=O		
> 40	3.8	> 40	0.7	CC(C)C[C@H](N)C(=O)NCC(=O)Nc1ccc2c(c1)C(=O)c1ccc(NC(=O)CNC(=O)[C@@H](N)CC(C)C)cc1C2=O		
> 40	3.9	> 40	0.5	C[C@H](N)C(=O)NCCNC(=O)c1ccc2c(c1)C(=O)c1cc(C(=O)NCCNC(=O)[C@H](C)N)ccc1C2=O		
> 40	2.7	> 40	0.3	CC(C)C[C@H](N)C(=O)NCCNC(=O)c1ccc2c(c1)C(=O)c1cc(C(=O)NCCNC(=O)[C@@H](N)CC(C)C)ccc1C2=O		
4		4		NC(N)=NCCC[C@H](N)C(=O)NCCC(=O)Nc1ccc2c(c1)C(=O)c1cc(NC(=O)CCNC(=O)[C@@H](N)CCCN=C(N)N)ccc1C2=O		
